The full list was thinned out, with hits kept by preference.
Diaph act CS – counter-screen for diaphorase-based assays: diaphorase activators and chemical reducers. Diaphorase/resazurin coupled assay, resorufin fluorescence, 16 min; hits give high values; 1 = vehicle wells, 0 = NADH-free wells. activation factor at 20 µM. 0.005% of 190,000 active. AID 1229;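 active = diaphorase activity raised at least twofold by the compound at 20 µM; inactive = activation factor below 2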
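System – purified diaphorase enzyme from Clostridium kluyveri · Input – enzyme 0.07 U/mL final · Also added – final NADH 0.114 mM, resazurin 0.1 mM · Measured by – fluorescence of resorufin, 544 nm excitation, 590 nm emission · Timing – 16 min enzyme reaction, ambient temperature · Measure – resorufin increase flagging diaphorase activators or reducers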
Diaphorase inh – counter-screen for diaphorase-based assays: diaphorase inhibitors and chemical oxidizers; diaphorase resazurin-to-resorufin fluorescence, NADH, 16 min; bacterial (C. kluyveri) enzyme, not human; 0.69% of 190,000 active; inhibition, % at 20 µM;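 active = primary screen inhibition at 20 µM above a set limit, cut at about 50% in these data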
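controls = No-NADH positive control and DMSO neutral control | system = Clostridium kluyveri diaphorase enzyme | timing = reaction incubation of 16 min at room temperature | signal = resorufin fluorescence 544/590 nm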
PfG6PD inh – PfG6PD (Plasmodium falciparum) enzyme inhibition | inhibition, % at 20 µM | PfGluPho enzyme, NADPH resazurin-diaphorase fluorescence | 0.78% of 350,000 active;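 active = inhibition reaching at least a set limit at 20 µM in the primary screen, cut at about 59% in these data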
L major viab – inhibitors of Leishmania major promastigote growth | Leishmania major promastigotes, resazurin fluorescence viability | inhibition, % at 10 µM | 9% of 200,000 active | AID 1063;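 note: promastigotes grown with compound for 44 hours at 28 °C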
G6PDH counter – counter-screen for G6PDH assay hits: L. mesenteroides G6PDH inhibition. Purified L. mesenteroides G6PDH, diaphorase/resazurin coupled fluorescence, 45 min. 0.12% of 200,000 active. inhibition, % at 5 µM
Redox H2O2 prof – compounds producing H2O2 with reducing agent – biochemical, NIH compound library profiling, artefact control for MLSCN library redox annotation, primary screen; DTT-dependent redox cycling H2O2, phenol red/HRP absorbance; 100% = 100 µM peroxide control, 0% = buffer; activation, % at 10 µM; 0.03% of 200,000 active; AID 878;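 active = activation of at least 50% relative to the plate's high and low controls in the primary single-dose screen; inactive = activation below 50%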;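 note: compound incubated with DTT at 0.8 mM final as the reducing agent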
A number is an active result; . = inactive; / = not tested or not shown. Cut-off read from the data, not from the text of the source, unless noted: active = inhibition above about 50%; inactive = the rest.

SMILES	Diaph act CS	Diaphorase inh	PfG6PD inh	L major viab	G6PDH counter	Redox H2O2 prof
CC1(C)CC2CC(C)(CN2S(=O)(=O)c2ccc(C(=O)Nc3ccc(Cl)c(S(=O)(=O)N4CCOCC4)c3)cc2)C1 (centres undefined)	.	.	.	97	.	.
CCc1ccccc1NC(=S)NC1CC2CCC(C1)N2Cc1ccco1 (centres undefined)	.	.	.	71	.	.
Cc1ccc2ccc[n+](Cc3ccccc3)c2c1	/	/	.	/	/	/
Cc1ccc(Cn2cc(S(=O)(=O)c3ccc(C(C)C)cc3)c(=O)c3cc4c(cc32)OCO4)cc1	.	.	.	65	.	.
O=C(c1ccc(S(=O)(=O)Nc2ccc(F)cc2)cc1)N1CCN(c2ccccn2)CC1	.	.	.	99	.	.
Cc1ccc(Cl)cc1N1CCN(C(c2ccc(C#N)cc2)c2nnnn2C2CCCC2)CC1 (centres undefined)	.	.	.	71	.	.
COc1cc(CNCCO)ccc1OCCc1ccccc1	/	/	.	/	/	/
O=C1C2CC=CCC2C(=O)N1c1ccc(N2CCN(c3ccccn3)CC2)c([N+](=O)[O-])c1 (centres undefined)	.	.	.	.	.	.
COc1ccc(S(=O)(=O)/N=C2/C=CC(=O)C(C)=C2C)cc1	.	.	62	.	.	.
CCN(CC)S(=O)(=O)c1ccc(N=NC2=C(O)CC(C)(C)CC2=O)cc1	.	.	.	80	.	.
COC(=O)C(CCSC)NC(=O)C12CC3CC(CC(C3)C1)C2 (centres undefined)	.	.	.	95	.	.
COc1cc(-c2cc(C(=O)Nc3ccccc3N3CCOCC3)c3ccccc3n2)cc(OC)c1OC	.	.	.	60.6	.	.
Nc1nnnn1-c1cccc([N+](=O)[O-])c1	/	/	.	/	/	/
CCOC(=O)/C(=N\Nc1ncnc2ccccc12)c1ccc(C)cc1	/	/	.	/	/	/
O=C1C(c2ccc(F)cc2)N(Cc2ccc3c(c2)OCO3)C(=O)CN1C1CCCCCC1 (centres undefined)	.	.	.	.	.	.
CN1CCCc2cc(C=O)ccc21	.	.	.	.	.	.
O=C1CN(C(=O)CSc2nc3ccccc3n2CCc2ccccc2)c2ccccc2N1	.	.	.	58	.	.
O=S(=O)(c1ccccc1)c1ncc(C(F)(F)F)cc1O	.	.	.	.	.	.
Cc1oc(-c2ccccc2Cl)nc1Cn1cccc1C1=NC(c2ccccc2)CO1 (centres undefined)	.	.	.	.	.	.
CCOC(=O)c1c(NC(=O)CSc2ncnc3ccccc23)sc(C)c1C	.	.	.	77	.	.
O=C1/C(=C/c2cccnc2)CC/C1=C\c1cccnc1	.	.	.	81.5	.	.
Cn1c(N)c(C(=O)COC(=O)/C=C/c2ccccc2)c(=O)n(C)c1=O	/	/	.	/	/	/
Clc1ccc(C2=Nn3c(nnc3-c3cc(-c4ccccc4)n[nH]3)SC2)cc1	.	.	.	.	.	.
CC1=CC(=O)C=C(C)C1=NOC(=O)/C=C\c1ccccc1	.	.	.	53	.	.
COc1ccc(C/C(C)=N/NC(=S)Nc2ccc(Cl)cc2)cc1	/	/	.	/	/	/
SMILES	Diaph act CS	Diaphorase inh	PfG6PD inh	L major viab	G6PDH counter	Redox H2O2 prof
O=C(O)C1CC1C(=O)N1CCN(c2ccc(Cl)c(Cl)c2)CC1 (centres undefined)	.	.	.	87.8	.	.
CC(=O)NC1C(=O)N=C(SCC(=O)Nc2c(C)cccc2C)NC1=O (centres undefined)	.	.	.	.	.	.
Cc1ccc(-n2c(C)cc(C(=O)COC(=O)C3=NNC(=O)CC3)c2C)cc1	.	.	.	95.0	.	.
O=C(NCCc1ccc(Cl)cc1)/C(=C/c1cccnc1)NC(=O)c1ccccc1	.	.	.	59	.	.
CC(C)S(=O)(=O)CC(=O)c1ccc(Cl)cc1	.	.	.	.	.	.
OC1(c2cccc(C(F)(F)F)c2)CCNCC1	.	.	.	60.0	.	.
Cc1ccc(C(=O)C2CCN(CC(=O)Nc3nc(C)cs3)CC2)cc1	.	.	.	.	.	.
Cc1cccc(C)c1OCCNC(=O)CCC(=O)c1ccccc1	.	.	.	.	.	.
CC(C)(C)c1ccc(S(=O)(=O)Nc2ccc(Cc3ccncc3)cc2)cc1	.	.	.	88	.	.
Cc1ccc(NC(=O)c2ccc(N3CCCC3=O)cc2)cc1S(=O)(=O)N1CCCCC1	/	/	.	/	/	/
COc1cc(OC)c(C(=O)OCC(=O)NCCC2=CCCCC2)cc1OC	/	/	.	/	/	/
Fc1cccc(Cl)c1CNCc1cccnc1	/	/	.	/	/	/

Source: PubChem
